The subject of assay [1] is Trametes versicolor.
Assay [2] has as its system Trametes versicolor. This is another data set of the same source.
In assay [3] the test system is Anopheles gambiae. Nature of the assay: Antilarval activity against third-instar larvae of Anopheles gambiae assessed as effect on cuticle development by microscopic analysis relative to control. It counts as functional.
Assay [4] relates to Anopheles gambiae. Briefly: Antilarval activity against third-instar larvae of Anopheles gambiae assessed as mortality at 50 ug/L after 72 hrs. It counts as functional. In short, it runs like this:
(§1)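 Third-instar larvae came from a laboratory An. gambiae colony originally from MR4. Groups of 12–15 larvae were held at 25°C in distilled water with larval food. Compound was added from an acetone or water stock to final 50 or 1000 μg/L, with a solvent-only control. Treatments and controls were run four times, and mortality was scored at 72 h.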

The subject of assay [5] is Anopheles gambiae. Nature of the assay: Antilarval activity against third-instar larvae of Anopheles gambiae assessed as mortality at 1000 ug/L after 72 hrs. It counts as functional. The essentials: as §1
The subject of a further assay is Culex pipiens molestus. Briefly: Antilarval activity against third-instar larvae of Culex molestus assessed as mortality at 100 ug/L after 72 hrs. It counts as functional.
The subject of assay [6] is Trametes versicolor. Nature of the assay: Inhibition of Trametes versicolor laccase.

Activity calls are given as the source filed them. The calls are words filed in the database; no cut-off is given here.
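Wherever Km is given: kinetic parameters for Trametes versicolor laccase, determined from a spectrophotometric readout.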
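Wherever kcat/Km is given: measured with the laccase enzyme of Trametes versicolor.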

Broadly, the kcat/Km is the turnover number divided by the Michaelis constant. Usually Km stands for the substrate concentration at which the rate is half of its maximum. As a reminder, the kcat is the maximal rate divided by the concentration of active sites. Turning to `Nc1ccccc1O`, in the assay on Trametes versicolor [1], the kcat/Km was determined as 197000 M⁻¹ s⁻¹. Also, in the assay on Trametes versicolor [2], the Km turned out to be 190 µM and the kcat was determined as 37.5 s⁻¹.
Consider `CC(C)=CCc1cc(C(C)(C)C)cc(C(C)(C)C)c1O`, for which, in the assay on Anopheles gambiae [3], the outcome was Active. Further, the Activity in the assay with Anopheles gambiae [4] is given as 98.1%; in the assay with Anopheles gambiae [5], 98.3%; with Culex pipiens molestus it was 60%.
For `CC(C)(C)c1cc(C(C)(C)CNCc2ccccc2)cc(C(C)(C)C)c1O.O=C(O)C(F)(F)F`, the results for the Activity in the assay on Anopheles gambiae [4] and with Anopheles gambiae [5] were 3.71% and 7.7%, respectively.
Take `COc1c(O)cc(O)c(Br)c1Cl`: in the assay on Trametes versicolor [1], the kcat/Km is 1.37e+06 M⁻¹ s⁻¹. Besides, in the assay with Trametes versicolor [2], the Km was determined as 70 µM and the kcat was found to be 96 s⁻¹. Moreover, the inhibition entry in the assay with Trametes versicolor [6] was “inactive”.
As to `COC1=CC(=O)C(N[C@@H](C)C(=O)OCc2ccccc2)=C(Cl)C1=O`, the Activity in the assay on Anopheles gambiae [4] is given as 5%; with Anopheles gambiae [5], 6.66%.
Regarding `Oc1ccccc1O`, the kcat/Km in the assay with Trametes versicolor [1] amounted to 55800 M⁻¹ s⁻¹. In addition, in the assay on Trametes versicolor [2], the Km turned out to be 600 µM and the turnover number (kcat) amounted to 33.5 s⁻¹.
For the compound `COc1cc(O)c(Br)c(Cl)c1O`, the kcat/Km in the assay with Trametes versicolor [1] was 262000 M⁻¹ s⁻¹. In the assay with Trametes versicolor [2], the Michaelis-Menten constant (Km) was found to be 70 µM and the kcat stood at 18.3 s⁻¹. The inhibition result in the assay on Trametes versicolor [6] is “inactive”.
For `Nc1ccc(C(=O)O)cc1O`, in that order: 250000 M⁻¹ s⁻¹, 170 µM, 42.5 s⁻¹ and “inactive”.
The matching figures for `COc1cc(O)c(O)c(Cl)c1Br`: 2.24e+06 M⁻¹ s⁻¹, 40 µM, 89.7 s⁻¹ and “inactive”.
The matching figures for `Nc1cc(CO)ccc1O`: 788000 M⁻¹ s⁻¹, 80 µM, 63 s⁻¹ and “inactive”.
Take `CC(C)(C)c1cc(C(C)(C)C(=O)[O-])cc(C(C)(C)C)c1O.[Na+]`: the results for the Activity in the assay with Anopheles gambiae [4] and with Anopheles gambiae [5] were 5.5% and 12.3%, respectively.
The matching figures for `CC(C)(C)c1cc(C(C)(C)/C=N/O)cc(C(C)(C)C)c1O`: 5.41% and 93.1%.
As to `CC(C)(C)c1cc(C(C)(C)c2ccccc2)cc(C(C)(C)C)c1O`, the figures for the Activity with Anopheles gambiae [4] and in the assay with Anopheles gambiae [5] were 93.3% and 100%, respectively.
Regarding `COc1cc(C=O)cc(Cl)c1O`, in the assay with Trametes versicolor [1], the kcat/Km was determined as 47800 M⁻¹ s⁻¹. In the assay with Trametes versicolor [2], the Km was determined as 2200 µM and the kcat came out at 105 s⁻¹. In addition, the inhibition entry in the assay on Trametes versicolor [6] is “inactive”.
The matching figures for `Nc1cc(C(=O)O)ccc1O`: 698000 M⁻¹ s⁻¹, 70 µM, 48.8 s⁻¹ and “inactive”.
Regarding `CC(C)(Br)C(=O)c1cc(C(C)(C)C)c(O)c(C(C)(C)C)c1`, the Activity in the assay with Anopheles gambiae [4] was 0%; in the assay on Anopheles gambiae [5], 60%.
With `O=Cc1cc(O)c(O)c(Cl)c1`, in the assay on Trametes versicolor [1], the kcat/Km was 792000 M⁻¹ s⁻¹. In the assay with Trametes versicolor [2], the Km came out at 40 µM and the kcat was 31.7 s⁻¹. The inhibition entry with Trametes versicolor [6] is “inactive”.
As to `CC(C)(C)c1cc(C(C)(C)CO)cc(C(C)(C)C)c1O`, the Activity is given as 0% in the assay on Anopheles gambiae [4] and 46.7% with Anopheles gambiae [5].
For `CC(C)(C)c1cc(C(C)(C)C=O)cc(C(C)(C)C)c1O`, in that order: 0% and 65%.
For the compound `Cc1ccc(O)c(N)c1`, the kcat/Km in the assay on Trametes versicolor [1] is 1.19e+06 M⁻¹ s⁻¹. Moreover, in the assay on Trametes versicolor [2], the Km stood at 110 µM and the kcat was 131 s⁻¹. In the assay on Trametes versicolor [6], the inhibition result is “inactive”.
Take `Oc1cc(O)c(Br)c(Cl)c1O`: in the assay with Trametes versicolor [1], the kcat/Km is 2.89e+06 M⁻¹ s⁻¹. Further, the results for the Activity in the assay on Anopheles gambiae [4] and with Anopheles gambiae [5] were 0% and 11.4%, respectively. Besides, the Km with Trametes versicolor [2] stood at 50 µM. Also, in the assay with Trametes versicolor [2], the kcat was found to be 145 s⁻¹. Also, the inhibition result with Trametes versicolor [6] was “inactive”.
Take `Nc1ccccc1N`: the kcat/Km with Trametes versicolor [1] was 40300 M⁻¹ s⁻¹. Also, in the assay on Trametes versicolor [2], the Km came to 430 µM and the kcat was found to be 17.3 s⁻¹.
Turning to `CC1(C)CCc2cc(C(C)(C)C)cc(C(C)(C)C)c2O1`, the figures for the Activity in the assay with Anopheles gambiae [4] and with Anopheles gambiae [5] were 5.77% and 91.7%, respectively.
Consider `Oc1ccc(O)cc1` [HYDROQUINONE], for which, in the assay on Trametes versicolor [1], the kcat/Km was determined as 594 M⁻¹ s⁻¹. Further, in the assay on Anopheles gambiae [4], the Activity was 1.25%. Further, in the assay on Trametes versicolor [2], the Km is 20 µM and the kcat worked out at 119 s⁻¹. In the assay on Anopheles gambiae [5], the Activity turned out to be 5.38%.

These data come from ChEMBL document CHEMBL2202957, “Redox potentials, laccase oxidation, and antilarval activities of substituted phenols” (2012).
